Measurements as given in ChEMBL document CHEMBL1142613, “Characterization of the major metabolite of sampangine in rats” (J Nat Prod, 2000).
≈ marks a conversion by molar mass, not a printed value. Calls of active or inactive are those of the source. The rule behind the calls is not given here.

Tests used:
Candida albicans [1] = assay: Antifungal activity against Candida albicans NIH B311 after 24 hrs by twofold serial dilution method; type: functional
Outline: (§1)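 Two-fold serial broth macrodilution. C. albicans was grown in yeast nitrogen broth and incubated 24 h; C. neoformans in Mycophil broth, 48 h; both at 37 °C. MIC taken as the lowest concentration visually inhibiting growth. Footnote notes one test sample was run in Eugon by a microplate method.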

Cryptococcus neoformans [2] = assay: Antifungal activity against Cryptococcus neoformans ATCC 52657 at 100 ug/mL after 48 hrs by agar well diffusion method; type: functional; conditions: ATCC 52657, 48 h, read-out: IZ
Outline: (§2)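 Agar well diffusion at a test concentration of 100 µg/mL; activity read as zone of inhibition diameter in mm. C. albicans was grown in yeast nitrogen broth, C. neoformans in Mycophil broth.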

Cryptococcus neoformans [3] = assay: Antifungal activity against Cryptococcus neoformans ATCC 52657 after 48 hrs by twofold serial dilution method; type: functional; conditions: ATCC 52657, 48 h; outline: as §1
Candida albicans [4] = assay: Antifungal activity against Candida albicans NIH B311 at 100 ug/mL after 24 hrs by bioautography; type: functional; conditions: read-out: IZ
Outline: (§3)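 Bioautography at a test concentration of 100 µg/mL; activity recorded as zone of inhibition in mm. Media were yeast nitrogen broth for C. albicans and Mycophil broth for C. neoformans.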

Cryptococcus neoformans [5] = assay: Antifungal activity against Cryptococcus neoformans ATCC 52657 at 100 ug/mL after 48 hrs by bioautography; type: functional; conditions: ATCC 52657, 48 h, read-out: IZ; outline: as §3
Candida albicans [6] = assay: Antifungal activity against Candida albicans NIH B311 at 100 ug/mL after 24 hrs by agar well diffusion method; type: functional; conditions: read-out: IZ; outline: as §2
Escherichia coli = assay: Antibacterial activity against Escherichia coli ATCC 10536; type: functional, organism-based
Outline: (§4)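 Colorimetric oxidation-reduction broth assay, with Alamar blue dye added as an indicator of the organism's metabolic activity; result expressed as MIC in µg/mL; streptomycin served as positive control.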

Staphylococcus aureus = assay: Antibacterial activity against Staphylococcus aureus ATCC 6538; type: functional, organism-based; outline: as §4
Bacillus subtilis = assay: Antibacterial activity against Bacillus subtilis ATCC 6333; type: functional, organism-based; outline: as §4
Pseudomonas aeruginosa = assay: Antibacterial activity against Pseudomonas aeruginosa ATCC 15442; type: functional, organism-based; outline: as §4

| MIC (Candida albicans [1]) [µg/mL] | MIC (Cryptococcus neoformans [3]) [µg/mL] | SMILES | zone of inhibition at 100 µg/mL (Cryptococcus neoformans [2]) [mm] | zone of inhibition at 100 µg/mL (Candida albicans [4]) [mm] | zone of inhibition at 100 µg/mL (Cryptococcus neoformans [5]) [mm] | zone of inhibition at 100 µg/mL (Candida albicans [6]) [mm] | Activity (Escherichia coli) | Activity (Staphylococcus aureus) | Activity (Bacillus subtilis) | Activity (Pseudomonas aeruginosa) |
| --- | --- | --- | --- | --- | --- | --- | --- | --- | --- | --- |
| 3.12 (≈ 13.4 µM) | 0.2 (≈ 0.861 µM) | O=C1c2ccccc2-c2nccc3ccnc1c23 [SAMPANGINE] | 35 | 10 | 35 | 10 | – | – | – | – |
| > 25 | > 25 | O=C(O)[C@H]1O[C@@H](Oc2c3c4c(ccnc4c4ccccc24)C=CN3)[C@H](O)[C@@H](O)[C@@H]1O | 26 | – | 35 | 6 | inactive | inactive | inactive | inactive |
